The text below walks through data of ChEMBL document CHEMBL1137014, “Structure-activity study of new inhibitors of human betaine-homocysteine S-methyltransferase” (J Med Chem, 2009).

What is called inhibition is how much of the control response was suppressed. A word on the IC50: it is the concentration needed to halve the response being measured. As usually defined, the Kd is the constant that tells how readily two partners part at equilibrium.

Assay [1] addresses T1, Betaine--homocysteine S-methyltransferase 1 (Homo sapiens) (UniProt Q93088).
T1 sequence (whole entry): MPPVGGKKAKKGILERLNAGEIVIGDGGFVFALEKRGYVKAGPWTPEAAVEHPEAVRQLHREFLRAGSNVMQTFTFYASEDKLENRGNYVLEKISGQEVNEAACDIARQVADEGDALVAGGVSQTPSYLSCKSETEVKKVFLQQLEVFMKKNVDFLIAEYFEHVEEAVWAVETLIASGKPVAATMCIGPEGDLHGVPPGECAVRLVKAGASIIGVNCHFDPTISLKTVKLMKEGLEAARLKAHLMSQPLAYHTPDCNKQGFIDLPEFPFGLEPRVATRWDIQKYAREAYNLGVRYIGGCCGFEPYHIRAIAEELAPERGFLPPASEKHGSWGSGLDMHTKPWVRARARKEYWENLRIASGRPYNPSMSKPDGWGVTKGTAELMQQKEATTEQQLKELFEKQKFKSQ
Kind of assay: Inhibition of human recombinant BHMT expressed in Escherichia coli at 20 uM using 0.25 mM betaine and 0.1 mM DL-homocysteine as substrate. Summed up:
(§1)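 Radiometric assay with 0.2 μM enzyme, preincubated with inhibitor, then 100 μM DL-homocysteine (fresh from thiolactone) and 250 μM [methyl-14C]betaine. Run in 50 mM K-phosphate pH 7.5 with 10 mM β-mercaptoethanol, 37 °C, 30 min; stopped on ice. […] Enzyme-free blanks subtracted; triplicates; activity expressed relative to no-inhibitor control.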

For assay [2], the target named is T1, Betaine--homocysteine S-methyltransferase 1 (Homo sapiens). Kind of assay: Inhibition of human recombinant BHMT expressed in Escherichia coli at 1 uM using 0.25 mM betaine and 0.1 mM DL-homocysteine as substrate. Put shortly:
as §1

The target in assay [3] is T2, Betaine--homocysteine S-methyltransferase 1 (Homo sapiens, UniProt Q93088).
T2 sequence (Q93088 whole entry): T1 sequence (whole entry)
Kind of assay: Inhibition of human recombinant BHMT expressed in Escherichia coli using 2 mM betaine and 1 mM DL-homocysteine as substrate. Summed up: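 Same radiometric Dowex assay as for percent inhibition (0.2 μM enzyme, pH 7.5 K-phosphate, 37 °C, 30 min), but with 1 mM DL-homocysteine and 2 mM 14C-betaine. Ten inhibitor concentrations in duplicate per curve, IC50 by nonlinear regression. Three independent experiments, mean ± SEM.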

Assay [4] addresses T2, Betaine--homocysteine S-methyltransferase 1. As to the kind of experiment: Binding affinity to human recombinant BHMT expressed in Escherichia coli by isothermal titration calorimetry. Summed up: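 ITC at 25 °C in 50 mM HEPES/NaOH, ACES/NaOH or Tris/HCl, pH 7.5, with 5 mM β-mercaptoethanol, no substrates present. 9 μL aliquots of 50 μM ligand injected into 5.1 μM protein (monomer, quantified by amino acid analysis after dialysis) until saturation. Heats corrected for dilution using buffer-only injections and fitted to the integrated heats.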
(In ITC the heat of successive injections is recorded.)

Regarding `NC(CCOCCCCC(=O)O)C(=O)O` (racemic), the inhibition in assay [1] is 9.8%.

For `CN(CCSCCC(N)C(=O)O)CC(=O)O` (racemic), the inhibition in assay [1] is 98.5%; in assay [2], 58.9%. Further, in assay [3], the IC50 is 2500 nM.

`CC(C)(CCSCC[C@@H](N)C(=O)O)CC(=O)O`: the IC50 in assay [3] was 701 nM.

`NC(CCSCCNCCC(=O)O)C(=O)O` (racemic): in assay [1], the inhibition worked out at 0%.

On to `CC(C)(CCSCC[C@H](N)C(=O)O)CC(=O)O`, for which the Kd in assay [4] worked out at 51 nM. In addition, the IC50 in assay [3] was determined as 64 nM.

For `NC(CCSSCCCC(=O)O)C(=O)O` (racemic), the inhibition in assay [1] is 19.1%.

As for `NC(CCSCSCCC(=O)O)C(=O)O` (racemic), the results for the inhibition in assay [1] and in assay [2] were 97.6% and 26.3%, respectively. For the same compound, the IC50 in assay [3] worked out at 3260 nM.

With `NC(CCCSCCCC(=O)O)C(=O)O` (racemic), the inhibition in assay [1] amounted to 5.4%.

Regarding `NC(CC[Se]CCCCC(=O)O)C(=O)O` (racemic), the inhibition in assay [1] is 100%; in assay [2], 94.3%. Besides, the IC50 in assay [3] was determined as 649 nM.

With `C[N+](C)(CSCCC(N)C(=O)O)CC(=O)[O-]` (racemic), the inhibition in assay [1] and in assay [2] was 0% each time.

For `NC(CCSCCNCC(=O)O)C(=O)O` (racemic), the inhibition in assay [1] stood at 37.1%.

For `CN(CCCSCCC(N)C(=O)O)CC(=O)O` (racemic), the values for the inhibition in assay [1] and in assay [2] were 79% and 22.4%, respectively.

As for `C[N+](C)(CCCSCCC(N)C(=O)O)CC(=O)[O-]` (racemic), the results for the inhibition in assay [1] and in assay [2] were 3.3% and 0%, respectively.

`C[C@@H](NCCSCCC(N)C(=O)O)C(=O)O` (mixture of isomers): the inhibition in assay [1] was found to be 15.5%.

As for `C[N+](C)(CCSCCC(N)C(=O)O)CC(=O)[O-]` (racemic), the inhibition is 23.8% in assay [1] and 5.1% in assay [2].

As to `CC(C)(CCSCCC(N)C(=O)O)CC(=O)O` (racemic), the figures for the inhibition in assay [1] and in assay [2] were 100% and 98.1%, respectively. Besides, the IC50 in assay [3] amounted to 84 nM.

Turning to `C[C@H](NCCSCCC(N)C(=O)O)C(=O)O` (mixture of isomers), in assay [1], the inhibition was found to be 19.8%.

Regarding `C[C@@H](CCSCC[C@@H](N)C(=O)O)CC(=O)O` (racemic), the inhibition in assay [1] stood at 100%; in assay [2] it was 97.8%. In addition, the IC50 in assay [3] turned out to be 139 nM.

Regarding `NC(CCCCCCCC(=O)O)C(=O)O` (racemic), the inhibition in assay [1] amounted to 2.11%.
